Bioassay records deposited in PubChem BioAssay by The Scripps Research Institute Molecular Screening Center.
UHRF1 binding = blocks human UHRF1 binding to methylated DNA | 0.75% of 370,000 active | AID 687016 | Q96T88 | inhibition, % at 4.4 µM | UHRF1 binding to methylated oligo, TR-FRET; in the data active means inhibition above about 21%;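 further: UHRF1 SRA domain binding a hemimethylated CpG hairpin DNA probe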
MBD2 inh = MBD2-methylated oligo binding inhibition. Q9UBB5. TR-FRET, MBD2 binding to methylated oligonucleotide. inhibition, % at 4.4 µM. 0.31% of 370,000 active; in the data active means inhibition above about 13%
PRMT1 inh = blocks human protein arginine methyltransferase 1; Q99873; recombinant PRMT1, activity-based probe fluorescence polarization; inhibition, % at 2.79 µM; 1.3% of 370,000 active; AID 652257;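 active means inhibition above about 21% made by adding two undisclosed values, limit read from the data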
RBBP9 inhibitor = blocks human serine hydrolase RBBP9; inhibition, % at 7.94 µM; AID 1515; recombinant RBBP9, FP-Rh probe fluorescence polarization; O75884; 0.2% of 220,000 active;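 active means inhibition above the campaign mean of all tested compounds plus 3 SD, cut at about 14% in these data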
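Material: RBBP9 protein. Amount: RBBP9 at 2.5 µM in dispensed solution, before mixing. Schedule: 30 min then 45 min, 25 °C. Medium: Tris buffer pH 8.0, NaCl, Pluronic. Measured by: fluorescence polarization. Measure: percent inhibition from mP, scaled between DMSO and no-protein wells. Replication: one well per compound.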
LEDGF integ inh = blocks HIV-1 LEDGF/p75-dependent DNA integration | TR-FRET IN-LEDGF/p75 DNA integration, Eu/Cy5 | inhibition, % at 3.7 µM | 0.64% of 370,000 active | AID 743269;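 active means inhibition above the screen-wide mean plus 3 SD, cut at about 13% in these data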;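 further: signal is the Cy5 over europium emission ratio at 671 and 618 nm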
ABHD5-PLIN5 inh = ABHD5-PLIN5 protein interaction inhibition; AID 602281; Split G. princeps luciferase complementation, luminescence, 4 h; inhibition, % at 4 µM; 0.78% of 360,000 active;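 active means inhibition above the mean inhibition across every tested compound plus 3 SD, cut at about 22% in these data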
Target sequence (Q00G26 whole entry, looked up): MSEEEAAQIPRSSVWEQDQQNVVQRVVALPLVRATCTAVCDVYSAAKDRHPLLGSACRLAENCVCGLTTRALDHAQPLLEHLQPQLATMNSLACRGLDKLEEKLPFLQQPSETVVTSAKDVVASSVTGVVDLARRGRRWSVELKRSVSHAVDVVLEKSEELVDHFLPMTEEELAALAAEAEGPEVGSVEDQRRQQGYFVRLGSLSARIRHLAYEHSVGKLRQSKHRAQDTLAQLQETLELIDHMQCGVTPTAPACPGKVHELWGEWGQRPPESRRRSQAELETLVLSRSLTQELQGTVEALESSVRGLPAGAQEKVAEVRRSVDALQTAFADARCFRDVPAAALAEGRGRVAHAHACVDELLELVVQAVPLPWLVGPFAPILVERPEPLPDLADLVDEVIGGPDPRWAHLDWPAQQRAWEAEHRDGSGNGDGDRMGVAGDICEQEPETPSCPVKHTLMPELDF
Target sequence (Q8WTS1 whole entry, looked up): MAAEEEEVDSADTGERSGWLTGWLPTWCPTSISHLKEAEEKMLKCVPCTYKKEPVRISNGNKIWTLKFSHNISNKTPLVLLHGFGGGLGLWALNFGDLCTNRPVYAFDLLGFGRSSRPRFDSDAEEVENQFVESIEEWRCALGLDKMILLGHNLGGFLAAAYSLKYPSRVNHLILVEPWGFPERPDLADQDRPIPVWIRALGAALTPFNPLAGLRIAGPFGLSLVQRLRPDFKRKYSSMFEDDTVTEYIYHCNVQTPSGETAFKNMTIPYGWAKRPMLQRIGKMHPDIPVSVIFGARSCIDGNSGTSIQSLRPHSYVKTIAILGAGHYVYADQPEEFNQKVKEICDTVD
PRMT1 inh conf = confirmation of human PRMT1 inhibitors; shares compounds with PRMT1 inh; recombinant His-PRMT1, activity-based probe fluorescence polarization; inhibition, % at 2.79 µM; 42% of 3,300 active;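 active means mean inhibition across replicates above the hit cutoff derived for the earlier primary screen, cut at about 22% in these data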
A number is an active result; . = inactive; / = not tested or not shown; + = active, no number. Sampled rows, rich in hits. Any-hit rate of the full collection: about 3.1%.

SMILES	UHRF1 binding	MBD2 inh	PRMT1 inh	RBBP9 inhibitor	LEDGF integ inh	ABHD5-PLIN5 inh	PRMT1 inh conf
CCOc1ccc(C2C(C(=O)Nc3ccccc3)=C(C)N=c3s/c(=C/c4cccc(OCC(=O)O)c4)c(=O)n32)cc1 (stereo not drawn)	.	.	25	.	.	.	.
O=C(NCc1ccccc1)[C@@H]1CCCN1C(=O)[C@H]1CCCN1C(=O)c1ccc(F)c(F)c1	.	.	.	/	.	/	/
Cc1ccc(NC(=S)NNC(=O)CSc2nc3sc4c(c3c(=O)n2-c2ccccc2)CCCC4)cc1	.	.	.	/	.	/	/
CC1(C)CC(=O)C2=C(C1)OC(N)=C(C#N)C2c1cc2c(cc1[N+](=O)[O-])OCO2 (stereo not drawn)	.	.	58	.	.	.	31
Cc1cc(C)c2c(=O)n(CC(=O)Nc3ccc(Br)c(C)c3)sc2n1	.	.	93	.	.	.	97
CC1=CC(C)(C)NC(=S)N1c1cccc2cc(S(=O)(=O)O)ccc12	.	.	39	.	.	.	45
Cc1ccnc(NS(=O)(=O)c2cccs2)c1	.	.	.	.	.	.	/
CCOC(=O)c1c(/N=C/c2cccc([N+](=O)[O-])c2O)sc(C)c1C	.	.	28	.	.	.	.
COc1cccc2c(SCC(=O)N/N=C/c3ccccc3)cc(C)nc12	.	.	47	.	.	.	.
FC(F)(F)c1ccc(Cl)c(-n2c(-c3cc(-c4ccco4)[nH]n3)n[nH]c2=S)c1	.	.	25	.	.	.	28
CCC(=O)/C=C1/Sc2ccccc2N1CC	.	.	28.6	.	.	.	26.8
COc1ccccc1Cc1c(-c2ccco2)nc2ccc(Br)cn12	.	.	31	/	.	42	26
Nc1ccc(F)c(CN2CCN(c3ncc(Cc4ccccc4)cn3)CC2)c1	.	.	.	/	.	/	/
CC(=O)Nc1cc(-c2ccccc2N(C)C)cn2c(-c3cccc(C(F)(F)F)c3)cnc12	.	.	99.2	/	.	.	.
COC(=O)[C@]12C[C@H](CC(=O)NCc3cccc(C(F)(F)F)c3)C(=O)N(Cc3cccc4ccccc34)C1=C[C@H](C1CCCC1)O[C@@H]2C	.	.	.	/	.	/	/
O=C1c2ccccc2C(=O)C1c1ccc(Br)cc1	.	.	.	/	.	.	/
O=C(NNc1nc2cc3c(cc2s1)OCCO3)c1ccc(F)cc1	.	.	33	.	.	.	.
COc1cccc(C(=O)N[C@H](C(=O)N2CCC[C@H]2C(=O)NCc2ccccc2)C2CCCCC2)c1	.	.	.	/	.	/	/
Cc1ccc(CN(CC2CCCO2)C(=O)CN2C(=O)C(C(C)C)Oc3ccccc32)o1 (stereo not drawn)	.	.	32	.	.	.	.
CCN(CC)C(=O)CC[C@@H]1CC[C@]2(CCCN(C(=O)c3ccno3)C2)O1	.	.	.	/	.	/	/
COc1ccc(NC(=O)CSc2nnnn2C2CC2)cc1S(=O)(=O)N1CCOCC1	.	.	38.0	/	.	.	.
CC(C)C[C@H]1COc2cc(N3CCSCC3)ccc2S(=O)(=O)N1C	.	.	.	/	.	/	/
COc1ccc(-c2cc(-c3nnc(SCC(=O)Nc4ccc(OCc5ccccc5)cc4)n3N)[nH]n2)cc1	.	.	.	/	.	/	/
O=C(CCn1nnc(-c2cccs2)n1)N1CCOCC1	.	.	.	/	.	/	/
CC(C)(C)N1C(=O)c2ccccc2NC(=O)N1Cc1ccccc1	.	.	.	.	.	.	/
SMILES	UHRF1 binding	MBD2 inh	PRMT1 inh	RBBP9 inhibitor	LEDGF integ inh	ABHD5-PLIN5 inh	PRMT1 inh conf
CC(=S)/C=C1\Sc2ccccc2N1C	.	.	39	.	.	.	.
CCOC(=O)c1c(SCCN2CCCCC2)n(-c2ccccc2)c(=S)n(-c2ccccc2)c1=O	.	.	31	/	.	.	.
O=C(COC(=O)c1cc[n+]([O-])cc1)Nc1ccc(SC(F)F)cc1	.	.	28.2	.	.	.	.
O=C(CCC(=O)c1cccs1)OCC(=O)c1ccc(F)cc1	.	.	.	/	.	.	/
Cc1ccc(CN(C)C(=O)c2cc(COc3cccc(C(F)(F)F)c3)on2)o1	.	.	36.5	/	.	.	34.1
O=C(OC1CCOC1=O)c1ccc2ncsc2c1 (stereo not drawn)	.	.	39	.	.	.	.
COc1cc(-c2nc(=S)[nH][nH]2)cc(OC)c1OC	.	.	34	.	.	.	.
O=C(NCc1ccco1)c1cc2cc(Br)ccc2o1	.	.	31	/	.	.	25
O=C1C=CC(=O)N1	.	.	78.5	/	.	.	86.7
Cc1cccc(NC(=S)NC(=O)/C=C/c2ccco2)c1	.	.	35.5	.	.	.	.
Cc1cccc(NC(=O)Nc2c(-c3ccc(C(F)(F)F)cc3)nc3ncccn23)c1	.	.	.	/	.	/	/
Cc1ccc(S(=O)(=O)N(C)[C@H]2C[C@H]3c4[nH]c5c(-c6ccccc6)cccc5c4CCN3C(=O)[C@H]2[C@H](C)O)cc1	.	.	.	/	.	/	/
CCOC(=O)c1sc(NNC(=O)c2ccc(F)cc2)nc1C	.	.	41.9	.	.	.	.
COc1cc(NC(=O)NC2CCCCN(Cc3cccc(Cl)c3)C2=O)cc(OC)c1 (stereo not drawn)	.	.	.	/	.	/	/
C=CCN1C(=O)/C(=c2\sc3nc(=O)c(Cc4ccccc4Cl)nn3c2=O)c2ccccc21	.	.	27	.	.	.	.
Clc1cccc(Cc2c(-c3ccco3)nc3c4ccccc4ccn23)c1	.	.	25	/	.	.	.
Clc1cccc(Cc2c(-c3cccc(Cl)c3)nc3c4ccccc4ccn23)c1	.	.	.	/	.	.	/
COc1ccc(C2c3sc(=O)[nH]c3SCC2C(N)=O)cc1 (stereo not drawn)	.	.	.	.	.	.	/
CCOC(=O)CN1C(=O)[C@]2(OCCC=C[C@H]2C)c2ccccc21	.	.	.	/	.	/	/
O=C1Nc2ccccc2C(=O)C1(Cl)Cc1ccccc1 (stereo not drawn)	.	.	93	.	.	.	87
C=CCOC(=O)C1=C(C)NC(SCC(=O)Nc2nccs2)=C(C#N)C1c1ccc(Cl)cc1 (stereo not drawn)	.	.	.	.	.	.	/
COC(CNC(=O)[C@H](Cc1c[nH]c2ccccc12)NC1(C(=O)NC(c2ccccc2)c2ccccc2)CCCCC1)OC	.	.	.	/	.	/	/
O=S(=O)(Nc1cc(Sc2ncn[nH]2)c(O)c2ccccc12)c1ccccc1	.	.	64	.	34	.	111
COc1ccc(C2SCCN2C(=S)Nc2cccc(C(F)(F)F)c2)cc1 (stereo not drawn)	.	.	.	.	.	.	/
CN1CCc2c(sc3c2C(=O)NC(c2ccco2)N3)C1 (stereo not drawn)	.	.	27	.	.	.	.
